# Data published in paper PMC3697071 (Natural product communications, 2010).
# Experiments:
# Candida krusei ATCC 6258 = experiment: Antimicrobial assay; type: cell-based; conditions: for C. krusei IC50: first value of IC50/MIC; for C. krusei MIC: second value of IC50/MIC
# [1] = tested on: Staphylococcus aureus ATCC 29213; experiment: Antimicrobial assay; type: cell-based; conditions: for S. aureus IC50: first value of IC50/MIC; for S. aureus MIC: second value of IC50/MIC; for IC50 / MIC: Staphylococcus aureus; for IC50: ATCC29213, read-out: S. aureus IC50; for MIC: ATCC29213, read-out: S. aureus MIC
# Procedure, shortened: (§1)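 Modified CLSI broth susceptibility method. Ciprofloxacin drug control in each assay. […] MIC is the lowest test concentration allowing no detectable growth.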
# [2] = tested on: Aspergillus fumigatus ATCC 90906; experiment: Antimicrobial assay; type: cell-based; conditions: for A. fumigatus IC50: first value of IC50/MIC; for IC50: Aspergillus fumigatus, ATCC90906, read-out: A. fumigatus IC50
# [3] = tested on: Pseudomonas aeruginosa ATCC 27853; experiment: Antimicrobial assay; type: cell-based; conditions: for P. aureginosa IC50: first value of IC50/MIC; for IC50: ATCC27853, read-out: P. aureginosa IC50
# Procedure, shortened: as §1
# [4] = tested on: Leishmania donovani promastigotes; experiment: Antileishmanial assay; type: cell-based; conditions: 72 h; for L. donovani IC50 / L. donovani IC90: promastigotes; for IC50 / IC90: Leishmania donovani; for IC50: read-out: L. donovani IC50; for IC90: read-out: L. donovani IC90
# [5] = tested on: Candida albicans ATCC 90028; experiment: Antimicrobial assay; type: cell-based; conditions: for C. albicans IC50: first value of IC50/MIC; for IC50: Candida albicans, ATCC90028, read-out: C. albicans IC50
# [6] = tested on: Candida glabrata ATCC 90030; experiment: Antimicrobial assay; type: cell-based; conditions: for C. glabrata IC50: first value of IC50/MIC
# [7] = tested on: methicillin-resistant S. aureus ATCC 43300 (MRS); experiment: Antimicrobial assay; type: cell-based, Staphylococcus aureus; conditions: for MRS IC50 / MRS MIC: methicillin-resistant S. aureus; for MRS IC50: first value of IC50/MIC; for MRS MIC: second value of IC50/MIC; for IC50 / MIC: Staphylococcus aureus; for IC50: ATCC43300, read-out: MRS IC50; for MIC: ATCC43300, read-out: MRS MIC
# Procedure, shortened: as §1
# [8] = tested on: Cryptococcus neoformans ATCC 90113; experiment: Antimicrobial assay; type: cell-based; conditions: for C. neoformans IC50: first value of IC50/MIC; for C. neoformans MIC: second value of IC50/MIC; for IC50 / MIC: Cryptococcus neoformans; for IC50: ATCC90113, read-out: C. neoformans IC50; for MIC: ATCC90113, read-out: C. neoformans MIC
# [9] = tested on: P. falciparum W2 (chloroquine-resistant, Indochina); experiment: Antimalarial/parasite LDH assay, W2 clone; type: cell-based, Plasmodium falciparum; conditions: for IC50: Plasmodium falciparum, W2, read-out: P. falciparum W2 IC50
# [10] = tested on: P. falciparum D6 (chloroquine-sensitive, Sierra Leone); experiment: Antimalarial/parasite LDH assay, D6 clone; type: cell-based, Plasmodium falciparum; conditions: for IC50: Plasmodium falciparum, D6, read-out: P. falciparum D6 IC50
# [11] = tested on: Mycobacterium intracellulare ATCC 23068; experiment: Antimicrobial assay; type: cell-based; conditions: for M. intracellulare IC50: first value of IC50/MIC; for IC50: ATCC23068, read-out: M. intracellulare IC50; for M. intracellulare MIC: second value of IC50/MIC
# Procedure, shortened: as §1
# [12] = tested on: Escherichia coli ATCC 35218; experiment: Antimicrobial assay; type: cell-based; conditions: for E. coli IC50: first value of IC50/MIC; for IC50: ATCC35218, read-out: E. coli IC50
# Procedure, shortened: as §1
# Plasmodium falciparum = experiment: Antimalarial/parasite LDH assay, strains not distinguished in text; type: cell-based; conditions: for antimalarial activity against Plasmodium falciparum: result in words; for IC50: Plasmodium falciparum, read-out: antiplasmodial IC50
# Procedure, shortened: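 Colorimetric assay of parasite lactate dehydrogenase (pLDH) activity in P. falciparum cultures, run in 96-well format on two strains: Sierra Leone D6 (chloroquine-sensitive) and Indochina W2 (chloroquine-resistant). DMSO served as vehicle control, with artemisinin and chloroquine as drug controls.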
smiles,measurement,setting,value
"CC(CO)c1cc2c(c(O)c1O)[C@@]1(C)CCCC(C)(C)C1=C(O)C2=O (stereo partly shown) [Compound 8, 6,11,12,16-tetrahydroxy-5,8,11,13-abietatetra-en-7-one]",C. krusei IC50,Candida krusei ATCC 6258,14.5 µg/mL
same,C. krusei MIC,Candida krusei ATCC 6258,20 µg/mL
same,S. aureus IC50,[1],6.8 µg/mL
same,S. aureus MIC,[1],20 µg/mL
same,A. fumigatus IC50,[2],−/− (- =Not Active)
same,P. aureginosa IC50,[3],−/− (=Not Active)
same,L. donovani IC50,[4],12 µg/mL
same,L. donovani IC90,[4],22 µg/mL
same,C. albicans IC50,[5],−/− (- =Not Active)
same,C. glabrata IC50,[6],14.9 µg/mL
same,C. glabrata MIC,[6]; second value of IC50/MIC,20 µg/mL
same,MRS IC50,[7],8.44 µg/mL
same,MRS MIC,[7],20 µg/mL
same,C. neoformans IC50,[8],5.9 µg/mL
same,C. neoformans MIC,[8],20 µg/mL
same,P. falciparum W2 IC50,[9]; chloroquine-resistant clone W2,4.8 µg/mL
same,P. falciparum D6 IC50,[10]; chloroquine-sensitive clone D6,3.0 µg/mL
same,M. intracellulare IC50,[11],−/− (=Not Active)
same,E. coli IC50,[12],−/− (=Not Active)
"CC(C)C1=C(O)C(=O)C2=C(CC[C@H]3C(C)(C)CCC[C@]23C)C1=O [Compound 2, royleanone]",IC50,[1],> 20 µg/mL
same,IC50,[2],> 20 µg/mL
same,IC50,[3]; Pseudomonas aeruginosa,> 20 µg/mL
same,IC50,[5],> 20 µg/mL
same,IC50,[7],> 20 µg/mL
same,IC50,[8],> 20 µg/mL
same,IC50,[9],> 4.76 µg/mL
same,IC50,[10],> 4.76 µg/mL
same,IC50,[11]; Mycobacterium intracellulare,> 20 µg/mL
same,IC50,[12]; Escherichia coli,> 20 µg/mL
"CCN(CC)CCCC(C)Nc1ccnc2cc(Cl)ccc12 (stereo not shown) [Chloroquine, reference compound]",IC50,[9],0.14 µg/mL
same,IC50,[10],< 0.026 µg/mL
"CC1=C(C)C2=CC(=O)c3c(O)c4c(c(O)c3[C@@]2(C)CC1)O[C@@H](C)C4 [Compound 9, uncinatone]",C. krusei IC50,Candida krusei ATCC 6258,−/− (- =Not Active)
same,S. aureus IC50,[1],−/− (=Not Active)
same,A. fumigatus IC50,[2],−/− (- =Not Active)
same,P. aureginosa IC50,[3],−/− (=Not Active)
same,L. donovani IC50,[4],0.2 µg/mL
same,L. donovani IC90,[4],0.9 µg/mL
same,C. albicans IC50,[5],−/− (- =Not Active)
same,antimalarial activity against Plasmodium falciparum,Plasmodium falciparum,inactive
same,C. glabrata IC50,[6],−/− (- =Not Active)
same,MRS IC50,[7],−/− (=Not Active)
same,C. neoformans IC50,[8],−/− (- =Not Active)
same,M. intracellulare IC50,[11],−/− (=Not Active)
same,E. coli IC50,[12],−/− (=Not Active)
"CC(C)c1cc2c(cc1O)[C@@]1(C)CCCC(C)(C)[C@@H]1CC2 [Compound 6, ferruginol]",IC50,[1],1.33 µg/mL
same,MIC,[1],2.5 µg/mL
same,S. aureus MIC,[1],2.5 to 5 µg/mL
same,IC50,[2],> 20 µg/mL
same,IC50,[3]; Pseudomonas aeruginosa,> 20 µg/mL
same,IC50,[4],4 µg/mL
same,IC90,[4],13 µg/mL
same,IC50,[5],> 20 µg/mL
same,IC50,[7],0.96 µg/mL
same,MIC,[7],2.5 µg/mL
same,MRS MIC,[7],2.5 µg/mL
same,IC50,[8],> 20 µg/mL
same,IC50,[9],> 4.76 µg/mL
same,IC50,[10],> 4.76 µg/mL
same,IC50,[11]; Mycobacterium intracellulare,14.5 µg/mL
same,M. intracellulare MIC,[11],−
same,IC50,[12]; Escherichia coli,> 20 µg/mL
"O=C(O)c1cn(C2CC2)c2cc(N3CCNCC3)c(F)cc2c1=O [Ciprofloxacin, reference compound]",IC50,[1],0.1 µg/mL
same,MIC,[1],0.25 µg/mL
same,IC50,[3]; Pseudomonas aeruginosa,0.06 µg/mL
same,MIC,"[3]; Pseudomonas aeruginosa, ATCC27853, read-out: P. aureginosa MIC",0.25 µg/mL
same,IC50,[7],0.08 µg/mL
same,MIC,[7],0.25 µg/mL
same,IC50,[11]; Mycobacterium intracellulare,0.3 µg/mL
same,MIC,"[11]; Mycobacterium intracellulare, ATCC23068, read-out: M. intracellulare MIC",1 µg/mL
same,IC50,[12]; Escherichia coli,0.004 µg/mL
same,MIC,"[12]; Escherichia coli, ATCC35218, read-out: E. coli MIC",0.008 µg/mL
"CC(C)c1cc2c(c(O)c1OC1OCC(O)C(O)C1O)C1(C)CCCC(C)(C)C1CC2 (stereo not drawn) [Compound 10, 11-hydroxy-8,11,13-abietatriene-12-O-β-xylopyranoside]",C. krusei IC50,Candida krusei ATCC 6258,−/− (- =Not Active)
same,S. aureus IC50,[1],−/− (=Not Active)
same,A. fumigatus IC50,[2],−/− (- =Not Active)
same,P. aureginosa IC50,[3],−/− (=Not Active)
same,C. albicans IC50,[5],−/− (- =Not Active)
same,C. glabrata IC50,[6],−/− (- =Not Active)
same,MRS IC50,[7],−/− (=Not Active)
same,C. neoformans IC50,[8],−/− (- =Not Active)
same,M. intracellulare IC50,[11],−/− (=Not Active)
same,E. coli IC50,[12],−/− (=Not Active)
"C[C@@H]1CC[C@H]2[C@@H](C)C(=O)O[C@@H]3O[C@@]4(C)CC[C@@H]1[C@]32OO4 [Artemisinin, reference compound]",IC50,Plasmodium falciparum,< 0.026 µg/mL
same,IC50,[9],< 0.026 µg/mL
same,IC50,[10],< 0.026 µg/mL
"C[C@@H]1[C@H](O)[C@@H](C)/C=C/C=C/C=C/C=C/C=C/C=C/C=C/[C@H](O[C@@H]2O[C@H](C)[C@@H](O)[C@H](N)[C@@H]2O)C[C@@H]2O[C@](O)(C[C@@H](O)C[C@@H](O)[C@H](O)CC[C@@H](O)C[C@@H](O)CC(=O)O[C@H]1C)C[C@H](O)[C@H]2C(=O)O [Amphotericin B, reference compound]",IC50,[2],1.29 µg/mL
same,IC50,[4],0.13 µg/mL
same,IC90,[4],0.3 µg/mL
same,IC50,[5],0.43 µg/mL
same,MIC,[8],1.25 µg/mL
"CC(C)C1=CC2=CC(=O)[C@H]3C(C)(C)CCC[C@]3(C)C2=C(O)C1=O [Compound 3, taxodione]",C. krusei MIC,Candida krusei ATCC 6258,−
same,IC50,[1],1.35 µg/mL
same,MIC,[1],5 µg/mL
same,S. aureus MIC,[1],2.5 to 5 µg/mL
same,IC50,[2],8.9 µg/mL
same,A. fumigatus MIC,[2]; second value of IC50/MIC,−
same,IC50,[3]; Pseudomonas aeruginosa,> 20 µg/mL
same,IC50,[4],0.08 µg/mL
same,IC90,[4],0.21 µg/mL
same,IC50,[5],12.5 µg/mL
same,C. albicans MIC,[5]; second value of IC50/MIC,−
same,IC50,Plasmodium falciparum,1.2 to 4.8 µg/mL
same,antimalarial activity against Plasmodium falciparum,Plasmodium falciparum,weak antimalarial activity
same,IC50,[7],1.47 µg/mL
same,MIC,[7],2.5 µg/mL
same,MRS MIC,[7],2.5 µg/mL
same,IC50,[8],0.58 µg/mL
same,MIC,[8],1.25 µg/mL
same,C. neoformans MIC,[8],1.25 µg/mL
same,IC50,[9],1.2 µg/mL
same,IC50,[10],1.2 µg/mL
same,IC50,[11]; Mycobacterium intracellulare,11.9 µg/mL
same,M. intracellulare MIC,[11],−
same,IC50,[12]; Escherichia coli,> 20 µg/mL
"N=C(N)c1ccc(OCCCCCOc2ccc(C(=N)N)cc2)cc1 [Pentamidine, reference compound]",IC50,[4],1.4 µg/mL
same,IC90,[4],6 µg/mL
